According to ChEMBL document CHEMBL1139822, “Cytotoxicity of the novel spin trapping compound 5-ethoxycarbonyl-3,5-dimethyl-pyrroline N-oxide (3,5-EDPO) and its derivatives” (Bioorg Med Chem Lett, 2007):

Legend:
SW480 [1] = assay: Cytotoxicity against human SW480 cells at 50 mM after 24 hrs; type: functional
Outline: (§1)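 Human colon carcinoma SW480 cultures were exposed to spin traps at 10 to 100 mM for 24 h. Cytotoxicity was read as the dose-dependent loss in cell number. LDH released into the culture supernatant was also measured and expressed per cell as % of non-treated control. Apoptotic nuclei were stained to distinguish necrosis from apoptosis.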

Hepatocyte [2] = assay: Cytotoxicity in primary rat hepatocytes assessed as decrease in number of hepatocytes after 24 hrs; type: cell-based; set-up: scale not given: the % may be the effect or the level left
Hepatocyte [3] = assay: Cytotoxicity in primary rat hepatocytes assessed as increase in LDH release after 24 hrs; type: cell-based
SW480 [4] = assay: Cytotoxicity against human SW480 cells at 100 mM after 24 hrs; type: functional; outline: as §1

Structure (SMILES): CC1C=[N+]([O-])C(C)(C(=O)OC(C)C)C1 (stereo unspecified)
- Activity (SW480 [1]): <25%
- Activity (Hepatocyte [2]): 60%
- Activity (Hepatocyte [3]): Active

Structure (SMILES): CCCOC(=O)C1(C)CC(C)C=[N+]1[O-] (stereo unspecified)
- Activity (SW480 [1]): <25%

Structure (SMILES): CCCOC(=O)C1(C)C(C)CC=[N+]1[O-] (stereo unspecified)
- Activity (SW480 [4]): 95%

Structure (SMILES): CCOC(=O)C1(C)C(C)CC=[N+]1[O-] (stereo unspecified)
- Activity (SW480 [1]): <25%
- Activity (Hepatocyte [2]): 60%
- Activity (Hepatocyte [3]): Active

Structure (SMILES): CCOC(=O)C1(C)CC(C)C=[N+]1[O-] (stereo unspecified)
- Activity (SW480 [1]): <25%
- Activity (Hepatocyte [2]): 60%
- Activity (Hepatocyte [3]): Active
